Measurements taken from ChEMBL document CHEMBL1932934, “Cyclosulfamide-based derivatives as inhibitors of noroviruses” (Eur J Med Chem, 2012).

Columns and labels:
[1] = Cytotoxicity against human HG23 cells after 48 hrs; type: cell-based; settings: read-out: TD50
Outline: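 Cytotoxicity in Norwalk virus replicon-harboring HG23 cells exposed to compound for 48 hr, measured with a commercial cell cytotoxicity assay kit. The median toxic dose (TD50) was calculated from the readout.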

Norovirus = assay: Antiviral activity against Norovirus infected in human HG23 cells assessed as inhibition of viral replication after 24 hrs by quantitative RT-PCR analysis; type: functional; settings: HG23, 24 h, read-out: ED50 (the source's name)
[2] = Therapeutic index, ratio of TD50 for human HG23 cells to ED50 for Norovirus infected in human HG23 cells; type: cell-based; settings: read-out: Ratio TD50/ED50
Outline: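 Index computed as TD50 divided by ED50, both in NV replicon-harboring HG23 cells. TD50 came from a cytotoxicity assay kit after 48 hr of treatment.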

SMILES | CC50 at 48 h [1] [µM] | EC50 (Norovirus) [µM] | selectivity ratio [2]
COC(=O)C1CCN(CCN2CCN(Cc3cccc(Oc4ccccc4)c3)S2(=O)=O)CC1 | 180 | 5.5 | 
CS(=O)(=O)N1CCN(CCN2CCN(Cc3cccc(Oc4ccccc4)c3)S2(=O)=O)CC1 | 12.2 | 3.2 | < 10
COC(=O)C1CCN(C(=O)CN2CCN(Cc3cccc(Oc4ccccc4)c3)S2(=O)=O)CC1 | 156 | 4.2 | 39
O=S1(=O)N(CCN2CCCCC2)CCN1Cc1cccc(Oc2ccccc2)c1 | 12.3 | 4.7 | 
O=S1(=O)N(CCN2CCNCC2)CCN1Cc1cccc(Oc2ccccc2)c1 | 14.6 | 5.3 | < 10
O=S1(=O)N(CCN2CCN(Cc3ccccc3)CC2)CCN1Cc1cccc(Oc2ccccc2)c1 | 11.4 | 4.1 | < 10
CCCCS(=O)(=O)N1CCN(CCN2CCN(Cc3cccc(Oc4ccccc4)c3)S2(=O)=O)CC1 | 11.1 | 3.4 | < 10
O=C(O)C1CCN(CCN2CCN(Cc3cccc(Oc4ccccc4)c3)S2(=O)=O)CC1 | 210 | 9.1 | 
O=C(c1ccc(F)cc1)N1CCN(CCN2CCN(Cc3cccc(Oc4ccccc4)c3)S2(=O)=O)CC1 | 80.8 | 9.7 | < 10
CCOC(=O)N1CCN(CCN2CCN(Cc3cccc(Oc4ccccc4)c3)S2(=O)=O)CC1 | 13.5 | 5.8 | < 10
O=C(O)C1CCN(C(=O)CN2CCN(Cc3cccc(Oc4ccccc4)c3)S2(=O)=O)CC1 | 80.5 | > 10 | 
O=S1(=O)N(CCN2CCN(Cc3cccc(Oc4ccccc4)c3)S2(=O)=O)CCN1Cc1cccc(Oc2ccccc2)c1 | 8.5 | 1.5 | 
O=S1(=O)N(CCN2CCOCC2)CCN1Cc1cccc(Oc2ccccc2)c1 | 95.4 | 5.2 | 
O=S1(=O)N(CCN2CCN(CCN3CCN(Cc4cccc(Oc5ccccc5)c4)S3(=O)=O)CC2)CCN1Cc1cccc(Oc2ccccc2)c1 | 5.1 | 0.4 | 
O=C(c1ccc(Cl)cc1)N1CCN(CCN2CCN(Cc3cccc(Oc4ccccc4)c3)S2(=O)=O)CC1 | 35.3 | 7.4 | < 10
O=C(c1cccc(Oc2ccccc2)c1)N1CCN(CCN2CCN(Cc3cccc(Oc4ccccc4)c3)S2(=O)=O)CC1 | 32.9 | 6.2 | < 10
CCN1CCN(C(=O)CN2CCN(Cc3cccc(Oc4ccccc4)c3)S2(=O)=O)CC1 | 120 | 5.5 | 24
O=S(=O)(Cc1ccccc1)N1CCN(CCN2CCN(Cc3cccc(Oc4ccccc4)c3)S2(=O)=O)CC1 | 9.3 | 5.3 | < 10
